Assay [1] has as its target T1, Adenosine receptor A1 (Homo sapiens) (UniProt P30542).
T1 sequence (whole entry): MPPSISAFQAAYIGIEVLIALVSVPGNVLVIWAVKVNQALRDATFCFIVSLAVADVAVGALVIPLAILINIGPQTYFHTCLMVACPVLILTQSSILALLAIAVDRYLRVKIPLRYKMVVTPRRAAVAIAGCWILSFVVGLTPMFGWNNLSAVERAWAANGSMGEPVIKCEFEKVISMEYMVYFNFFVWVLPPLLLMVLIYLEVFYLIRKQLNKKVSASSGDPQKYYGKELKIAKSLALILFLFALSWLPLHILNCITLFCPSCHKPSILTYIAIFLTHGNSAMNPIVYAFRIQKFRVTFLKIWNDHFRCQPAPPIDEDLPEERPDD
Kind of assay: Displacement of [3H]NECA from human recombinant adenosine A1 receptor expressed in CHO cells at 10 uM by liquid scintillation counting. Type of assay: cell-based. The method in brief: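 CHO membranes stably expressing hA1AR, pretreated with adenosine deaminase (3 units/mL, 30 min, 37 °C), 22 μg protein/tube. […] GF/B filtration, scintillation counting, percent inhibition at 10 μM.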
(In general: Displacement assays read how much labelled ligand stays bound in the presence of the test substance.)

Assay [2] concerns the target T2, Adenosine receptor A2a (Homo sapiens, UniProt P29274). Kind of assay: Displacement of [3H]CGS21680 from human recombinant adenosine A2A receptor expressed in HEK293 cells at 10 uM by liquid scintillation counting. Format: cell-based. The method in brief:
(§1)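 HEK293 membranes stably expressing hA2AAR (20 μg protein/tube), deaminase-treated (3 units/mL, 30 min, 37 °C). Competition against 10 nM [3H]CGS21680 in Tris-HCl 50 mM pH 7.5 with 10 mM MgCl2, 25 °C for 60 min. […] Filtered on GF/B, scintillation counted.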

In a further assay the target is T3, Adenosine receptor A3 (Homo sapiens, UniProt P0DMS8).
T3 sequence (P0DMS8 whole entry): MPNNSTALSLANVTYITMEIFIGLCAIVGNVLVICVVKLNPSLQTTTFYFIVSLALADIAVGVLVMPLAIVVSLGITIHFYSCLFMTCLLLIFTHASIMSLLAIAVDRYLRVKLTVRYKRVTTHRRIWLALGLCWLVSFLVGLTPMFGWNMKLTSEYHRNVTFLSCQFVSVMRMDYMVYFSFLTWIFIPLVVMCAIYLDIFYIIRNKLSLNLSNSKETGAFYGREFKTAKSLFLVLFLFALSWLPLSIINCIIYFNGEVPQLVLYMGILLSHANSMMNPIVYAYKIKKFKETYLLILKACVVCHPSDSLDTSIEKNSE
Kind of assay: Displacement of I-AB-MECA from human recombinant adenosine A3 receptor expressed in CHO cells.

The target of assay [3] is T2, Adenosine receptor A2a. Kind of assay: Displacement of [3H]CGS21680 from human recombinant adenosine A2A receptor expressed in HEK293 cells by liquid scintillation counting. Type of assay: cell-based. The method in brief: as §1
The target in assay [4] is Adenosine receptors; A1 & A3 (Homo sapiens) (UniProt P30542+P0DMS8). Nature of the assay: Selectivity for human adenosine A3 receptor over human adenosine A1 receptor.
The next assay is filed under the species Homo sapiens. Kind of assay: Selectivity ratio of Ki for human adenosine A2A receptor to Ki for human adenosine A3 receptor.
Assay [5] addresses T4, Adenosine receptor A2b (Homo sapiens) (UniProt P29275).
T4 sequence (whole entry): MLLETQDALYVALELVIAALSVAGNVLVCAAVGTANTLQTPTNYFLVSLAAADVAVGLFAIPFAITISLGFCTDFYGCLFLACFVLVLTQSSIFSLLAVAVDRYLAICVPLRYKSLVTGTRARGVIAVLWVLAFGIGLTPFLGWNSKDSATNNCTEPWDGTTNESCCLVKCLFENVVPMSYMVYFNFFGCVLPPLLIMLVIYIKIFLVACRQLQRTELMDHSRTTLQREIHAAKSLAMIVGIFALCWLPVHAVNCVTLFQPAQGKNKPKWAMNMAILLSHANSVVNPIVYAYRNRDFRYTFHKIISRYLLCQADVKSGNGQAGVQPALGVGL
Nature of the assay: Agonist activity at human recombinant adenosine A2B receptor expressed in CHO cells assessed as stimulation of cAMP accumulation at 10 uM by liquid scintillation spectrophotometry relative to NECA. (In general: Cyclic AMP is a second messenger, typically raised through Gs and lowered through Gi signalling.)

By inhibition is commonly meant the share of the control response that was lost under treatment. A word on the Ki: it is a measure of affinity in units of concentration, obtained from inhibition or displacement.

T2 sequence (P29274 whole entry): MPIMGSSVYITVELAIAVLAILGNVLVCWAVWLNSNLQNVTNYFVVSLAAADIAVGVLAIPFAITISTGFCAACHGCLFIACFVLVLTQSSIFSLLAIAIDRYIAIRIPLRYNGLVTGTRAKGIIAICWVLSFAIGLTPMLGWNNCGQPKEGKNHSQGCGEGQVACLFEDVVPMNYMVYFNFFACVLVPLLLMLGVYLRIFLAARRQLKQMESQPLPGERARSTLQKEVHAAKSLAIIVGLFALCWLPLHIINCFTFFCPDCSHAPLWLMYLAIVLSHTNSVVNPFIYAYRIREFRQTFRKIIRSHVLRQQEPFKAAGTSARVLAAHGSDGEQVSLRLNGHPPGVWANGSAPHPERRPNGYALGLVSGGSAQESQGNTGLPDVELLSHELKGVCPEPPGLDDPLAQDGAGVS

On to `CNC(=O)[C@@]12C[C@@H]1[C@@H](n1cnc3c(NCc4cccc(Cl)c4)nc(C#CCCCCc4cn(CCCCCCNC(=O)c5ccc(-c6c7ccc(=N)c(S(=O)(=O)O)c-7oc7c(S(=O)(=O)O)c(N)ccc67)c(C(=O)O)c5)nn4)nc31)[C@H](O)[C@@H]2O`, for which the inhibition (INH) in assay [1] worked out at 0%. Further, the inhibition on Adenosine receptor A2a [2] amounted to 23%. Moreover, the Ki at Adenosine receptor A3 worked out at 416 nM.
In the case of `CNC(=O)[C@@]12C[C@@H]1[C@@H](n1cnc3c(NCc4cccc(Cl)c4)nc(C#CCCCCc4cn(Cc5ccc(-n6sccc6=O)cc5)nn4)nc31)[C@H](O)[C@@H]2O`, the inhibition was determined as 15% in assay [1] and 49% at Adenosine receptor A2a [2].
For the compound `C#CCCCCC#Cc1nc(NCc2cccc(Cl)c2)c2ncn([C@H]3[C@H](O)[C@H](O)[C@]4(C(=O)NC)C[C@H]34)c2n1`, the inhibition in assay [1] is 31%. The Ki at Adenosine receptor A2a [3] worked out at 7040 nM; on Adenosine receptor A3 it was 29.4 nM. In assay [4], the Selectivity ratio was over 400. For the same compound, the Ratio Ki in the assay filed under Homo sapiens was 300.
On to `CNC(=O)[C@@]12C[C@@H]1[C@@H](n1cnc3c(NCc4cccc(Cl)c4)nc(C#CCCC(=O)NCCNC(=O)CCCCC4SCC5NC(=O)NC54)nc31)[C@H](O)[C@@H]2O` (some centres not stated), for which the values for the inhibition (in assay [1]; on Adenosine receptor A2a [2]) were 1% and 51%, respectively. For the same compound, the Ki at Adenosine receptor A3 was found to be 36.4 nM.
`C#CCCCC#Cc1nc(NCc2cccc(Cl)c2)c2ncn([C@@H]3[C@H](O)[C@H](O)[C@]4(C(=O)NC)C[C@H]34)c2n1`: the inhibition in assay [1] was 36%. The inhibition constant (Ki) was 4330 nM on Adenosine receptor A2a [3] and 23.6 nM at Adenosine receptor A3. The Selectivity ratio in assay [4] was over 400. Besides, in the assay listed under Homo sapiens, the Ratio Ki was 300.
On to `CNC(=O)[C@@]12C[C@@H]1[C@@H](n1cnc3c(NCc4cccc(Cl)c4)nc(C#CCCCCc4cn(CCCCNC(C)=O)nn4)nc31)[C@H](O)[C@@H]2O`, for which, in assay [1], the inhibition is 17%.
With `CNC(=O)[C@@]12C[C@@H]1[C@@H](n1cnc3c(NCc4cccc(Cl)c4)nc(C#CCCCCc4cn(-c5ccc(N=C=S)cc5)nn4)nc31)[C@H](O)[C@@H]2O`, the results for the inhibition (in assay [1]; on Adenosine receptor A2a [2]) were 2% and 28%, respectively.
Consider `CCN1\C(=C/C=C/C=C/C2=[N+](CCCCCC(=O)NCCNC(=O)CCC#Cc3nc(NCc4cccc(Cl)c4)c4ncn([C@H]5[C@H](O)[C@H](O)[C@]6(C(=O)NC)C[C@H]56)c4n3)c3ccc(S(=O)(=O)[O-])cc3C2(C)C)C(C)(C)c2cc(S(=O)(=O)O)ccc21`, for which the inhibition in assay [1] amounted to 36%. Further, the Ki at Adenosine receptor A2a [3] was 4730 nM.
Turning to `CNC(=O)[C@@]12C[C@@H]1[C@@H](n1cnc3c(NCc4cccc(Cl)c4)nc(C#CCCCCc4cn(-c5ccc(C(=O)O)cc5)nn4)nc31)[C@H](O)[C@@H]2O`, the inhibition in assay [1] turned out to be 0%; on Adenosine receptor A2a [2], 40%.
Take `CNC(=O)[C@@]12C[C@@H]1[C@@H](n1cnc3c(NCc4cccc(Cl)c4)nc(C#CCCCCc4cn(CCCCN)nn4)nc31)[C@H](O)[C@@H]2O`: in assay [1], the inhibition stood at 13%.
With `CCNC(=O)[C@H]1O[C@@H](n2cnc3c(N)ncnc32)[C@H](O)[C@@H]1O`, the Activity in assay [5] was found to be 100%.
As for `CNC(=O)[C@@]12C[C@@H]1[C@@H](n1cnc3c(NCc4cccc(Cl)c4)nc(C#CCCC(=O)NCCNC(=O)CCCCCNC(=O)CCCCC4SCC5NC(=O)NC54)nc31)[C@H](O)[C@@H]2O` (some centres not stated), the inhibition in assay [1] was determined as 12%; on Adenosine receptor A2a [2], 47%. Also, the Ki on Adenosine receptor A3 worked out at 57.7 nM.
For the compound `CNC(=O)[C@@]12C[C@@H]1[C@@H](n1cnc3c(NCc4cccc(Cl)c4)nc(C#CCCCCc4cn(CCNC(C)=O)nn4)nc31)[C@H](O)[C@@H]2O`, the inhibition in assay [1] stood at 12%. In addition, the Ratio Ki in the assay listed under Homo sapiens stood at 109. Besides, the Activity in assay [5] was 19.4%.
As to `CNC(=O)[C@@]12C[C@@H]1[C@@H](n1cnc3c(NCc4cccc(Cl)c4)nc(C#CCCCCc4cn(-c5ccc(N)cc5)nn4)nc31)[C@H](O)[C@@H]2O`, the inhibition in assay [1] came to 3%.
For the compound `CNC(=O)[C@@]12C[C@@H]1[C@@H](n1cnc3c(NCc4cccc(Cl)c4)nc(-c4nnn(-c5ccc(N=C=S)cc5)c4CCCCc4cn(-c5ccc(N=C=S)cc5)nn4)nc31)[C@H](O)[C@@H]2O`, the inhibition in assay [1] is 4%; on Adenosine receptor A2a [2] it was 40%.
In the case of `CNC(=O)[C@@]12C[C@@H]1[C@@H](n1cnc3c(NCc4cccc(Cl)c4)nc(C#CCCCCc4cn(C56CC7CC(CC(C7)C5)C6)nn4)nc31)[C@H](O)[C@@H]2O`, the inhibition in assay [1] came to 22%. Moreover, the Ratio Ki in the assay filed under Homo sapiens turned out to be 500. For the same compound, the Activity in assay [5] was determined as 36.5%.
Take `CNC(=O)[C@@]12C[C@@H]1[C@@H](n1cnc3c(NCc4cccc(Cl)c4)nc(C#CCCCCc4cn(CCCCCCNC5SCC6NC(=O)NC65)nn4)nc31)[C@H](O)[C@@H]2O` (some centres not stated): in assay [1], the inhibition (INH) was determined as 0%. For the same compound, the inhibition on Adenosine receptor A2a [2] is 27%. On Adenosine receptor A3, the inhibition constant (Ki) amounted to 285 nM.

Values taken from ChEMBL document CHEMBL1159060, “2-Dialkynyl derivatives of (N)-methanocarba nucleosides: 'Clickable' A(3) adenosine receptor-selective agonists” (Bioorg Med Chem, 2010).
